Reference: ChEMBL document CHEMBL1155517, “Rational design of a topical androgen receptor antagonist for the suppression of sebum production with properties suitable for follicular delivery” (J Med Chem, 2010)
The source made the active and inactive calls. The rule behind the calls is not given here.

Columns and labels:
[1] = Artificial human sebum-water partition coefficient, log K of the compound; format: physicochemical
In short: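 About 5 mg artificial human sebum, spiked with drug at 1 mg/250 μL sebum, was equilibrated with 1 mL saturated aqueous solution at 37 C for 15 h. Drug concentration in the aqueous phase was then analysed, and the sebum–water partition coefficient was derived from it.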

[2] = test system: Syrian golden hamster; experiment: Inhibition of wax ester in Syrian golden hamster ear model for sebum at 1% administered topically BID 5 days a week for 2 weeks measured 18 to 24 hrs after the final dose; format: functional, Mesocricetus auratus
[3] = test system: Syrian golden hamster; experiment: Inhibition of cholesterol ester in Syrian golden hamster ear model for sebum at 1% administered topically BID 5 days a week for 2 weeks measured 18 to 24 hrs after the final dose; format: functional, Mesocricetus auratus
[4] = target: T1, Progesterone receptor (Homo sapiens, UniProt P06401); experiment: Binding affinity to progesterone receptor by PRB assay
T1 sequence (P06401 whole entry): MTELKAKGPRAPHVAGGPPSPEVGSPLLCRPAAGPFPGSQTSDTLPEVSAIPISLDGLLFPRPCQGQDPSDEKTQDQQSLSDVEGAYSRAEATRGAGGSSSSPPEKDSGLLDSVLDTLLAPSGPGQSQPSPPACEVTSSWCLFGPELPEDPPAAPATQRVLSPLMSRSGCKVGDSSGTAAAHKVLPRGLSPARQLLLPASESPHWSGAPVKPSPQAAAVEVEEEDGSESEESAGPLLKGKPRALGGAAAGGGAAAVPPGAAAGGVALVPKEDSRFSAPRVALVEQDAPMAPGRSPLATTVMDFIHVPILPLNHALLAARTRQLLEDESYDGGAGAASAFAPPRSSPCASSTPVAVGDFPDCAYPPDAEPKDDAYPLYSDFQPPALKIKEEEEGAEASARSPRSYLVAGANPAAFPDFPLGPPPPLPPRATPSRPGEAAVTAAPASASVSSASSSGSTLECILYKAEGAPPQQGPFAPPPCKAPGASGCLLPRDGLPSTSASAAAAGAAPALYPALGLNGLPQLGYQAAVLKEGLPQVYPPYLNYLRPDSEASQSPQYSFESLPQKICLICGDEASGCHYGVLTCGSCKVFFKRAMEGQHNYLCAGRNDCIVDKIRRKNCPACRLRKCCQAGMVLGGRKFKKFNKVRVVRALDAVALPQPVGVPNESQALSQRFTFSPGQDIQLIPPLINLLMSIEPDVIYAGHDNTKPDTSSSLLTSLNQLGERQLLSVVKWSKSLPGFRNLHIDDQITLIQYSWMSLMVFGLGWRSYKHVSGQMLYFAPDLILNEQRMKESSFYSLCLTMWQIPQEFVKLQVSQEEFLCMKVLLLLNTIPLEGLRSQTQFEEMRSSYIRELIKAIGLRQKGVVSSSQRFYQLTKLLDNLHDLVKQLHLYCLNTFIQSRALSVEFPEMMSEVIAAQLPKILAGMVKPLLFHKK

[5] = Octanol-buffer partition coefficient, log D at pH 7.4; format: physicochemical; details: read-out: LogD7.4
[6] = target: T2, Androgen receptor (Homo sapiens, UniProt P10275); experiment: Antagonist activity at androgen receptor in human MDA-MB-453 cells coexpressing MMTV-ARE reporter gene assessed as inhibition of DHT-induced response; format: functional, cell-based
T2 sequence (P10275 whole entry): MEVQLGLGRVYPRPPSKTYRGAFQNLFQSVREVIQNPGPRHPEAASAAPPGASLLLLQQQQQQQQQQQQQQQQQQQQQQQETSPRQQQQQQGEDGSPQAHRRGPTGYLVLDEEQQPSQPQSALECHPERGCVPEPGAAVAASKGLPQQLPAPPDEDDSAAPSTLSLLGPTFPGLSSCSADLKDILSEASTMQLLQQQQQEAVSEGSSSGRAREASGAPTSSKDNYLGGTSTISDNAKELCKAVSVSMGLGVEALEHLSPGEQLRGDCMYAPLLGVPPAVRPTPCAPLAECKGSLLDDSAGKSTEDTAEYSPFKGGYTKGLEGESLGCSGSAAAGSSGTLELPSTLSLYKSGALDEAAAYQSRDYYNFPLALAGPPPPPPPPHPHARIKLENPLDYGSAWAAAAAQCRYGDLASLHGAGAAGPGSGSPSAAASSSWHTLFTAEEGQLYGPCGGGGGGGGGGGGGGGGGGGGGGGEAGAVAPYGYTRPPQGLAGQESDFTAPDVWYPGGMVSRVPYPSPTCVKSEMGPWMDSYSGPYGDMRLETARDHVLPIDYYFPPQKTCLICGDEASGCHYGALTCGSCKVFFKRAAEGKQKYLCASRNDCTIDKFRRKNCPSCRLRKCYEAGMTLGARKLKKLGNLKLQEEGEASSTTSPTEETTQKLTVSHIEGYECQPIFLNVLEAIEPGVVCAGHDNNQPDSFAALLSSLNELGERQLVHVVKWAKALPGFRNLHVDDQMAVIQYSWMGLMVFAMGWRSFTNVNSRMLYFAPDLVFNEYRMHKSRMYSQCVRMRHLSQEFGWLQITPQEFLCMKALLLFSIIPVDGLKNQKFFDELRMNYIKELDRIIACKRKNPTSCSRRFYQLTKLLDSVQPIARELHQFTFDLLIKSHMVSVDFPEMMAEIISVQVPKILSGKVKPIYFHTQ

[7] = target: T2, Androgen receptor; experiment: Displacement of [3H]DHT from human AR expressed in baculovirus Sf9 cells system by scintillation counting
[8] = Drug level in Syrian golden hamster sebaceous gland at 0.2% administered topically after 8 hrs; format: ADME, tissue-based, Mesocricetus auratus; details: topical or ocular, read-out: Drug uptake
[9] = test system: Rattus norvegicus; experiment: Liver blood flow in rat at 1 mg/kg, iv; format: ADME, organism-based; parameters: dose 1 mg/kg, route intravenous; details: in vivo
[10] = Clearance in rat at 1 mg/kg, iv; format: ADME, organism-based; parameters: dose 1 mg/kg, route intravenous; details: in vivo
[11] = Hamster sebum-water partition coefficient, log K of the compound; format: ADME
[12] = test system: Rattus norvegicus; experiment: Toxicity in Sprague-Dawley rat assessed as systemic antiandrogenic effect at 0.5 to 300 mg/kg, po administered once-daily for 7 days; format: organism-based; parameters: dose 0.5-300 mg/kg, route oral; details: in vivo, 168 h
[13] = target: T3, Estrogen receptor (Homo sapiens, UniProt P03372); experiment: Binding affinity to estrogen receptor
T3 sequence (P03372 whole entry): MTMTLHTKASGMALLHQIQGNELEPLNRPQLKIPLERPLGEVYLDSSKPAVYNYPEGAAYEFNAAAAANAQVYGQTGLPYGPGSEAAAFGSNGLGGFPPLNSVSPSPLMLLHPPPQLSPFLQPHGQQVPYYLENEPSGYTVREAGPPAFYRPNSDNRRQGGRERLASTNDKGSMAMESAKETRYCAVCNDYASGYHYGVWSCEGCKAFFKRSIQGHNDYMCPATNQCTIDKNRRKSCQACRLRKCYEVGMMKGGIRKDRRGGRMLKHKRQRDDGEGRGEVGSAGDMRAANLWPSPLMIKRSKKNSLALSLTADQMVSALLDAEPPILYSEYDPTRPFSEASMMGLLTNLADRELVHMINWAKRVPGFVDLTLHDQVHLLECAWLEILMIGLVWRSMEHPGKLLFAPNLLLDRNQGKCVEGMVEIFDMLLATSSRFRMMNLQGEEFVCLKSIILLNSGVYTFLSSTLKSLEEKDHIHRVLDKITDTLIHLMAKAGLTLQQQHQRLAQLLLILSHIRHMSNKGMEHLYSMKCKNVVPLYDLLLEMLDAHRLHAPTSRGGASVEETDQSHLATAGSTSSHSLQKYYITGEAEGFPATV

[14] = target: T4, Glucocorticoid receptor (Homo sapiens, UniProt P04150); experiment: Binding affinity to glucocorticoid receptor
T4 sequence (P04150 whole entry): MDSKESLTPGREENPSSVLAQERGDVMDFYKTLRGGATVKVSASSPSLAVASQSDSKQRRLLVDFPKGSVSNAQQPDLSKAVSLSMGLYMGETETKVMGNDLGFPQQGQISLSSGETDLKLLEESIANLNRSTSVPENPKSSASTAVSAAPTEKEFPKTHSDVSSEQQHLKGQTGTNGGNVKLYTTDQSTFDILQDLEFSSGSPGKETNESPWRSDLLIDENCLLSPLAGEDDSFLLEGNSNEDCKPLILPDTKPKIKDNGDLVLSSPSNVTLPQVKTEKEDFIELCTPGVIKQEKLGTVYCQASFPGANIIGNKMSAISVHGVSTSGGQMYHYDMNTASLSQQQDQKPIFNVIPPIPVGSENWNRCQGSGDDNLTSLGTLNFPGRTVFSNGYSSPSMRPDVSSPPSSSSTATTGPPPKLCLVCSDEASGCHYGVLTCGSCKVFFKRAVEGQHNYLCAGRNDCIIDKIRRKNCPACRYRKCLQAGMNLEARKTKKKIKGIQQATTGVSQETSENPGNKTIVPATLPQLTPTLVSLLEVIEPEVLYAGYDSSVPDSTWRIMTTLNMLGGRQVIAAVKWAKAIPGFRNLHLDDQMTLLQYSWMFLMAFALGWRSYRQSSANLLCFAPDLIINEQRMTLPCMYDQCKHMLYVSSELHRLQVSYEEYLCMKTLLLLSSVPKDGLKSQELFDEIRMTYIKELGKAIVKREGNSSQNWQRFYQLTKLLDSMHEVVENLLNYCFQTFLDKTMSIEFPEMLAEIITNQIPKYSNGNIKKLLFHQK

[15] = test system: Sus scrofa; experiment: Toxicity in minipig assessed as systemic antiandrogenic effect at 25% administered topically BID for 7 days; format: organism-based; details: pig, in vivo, topical_or_ocular, 168 h
[16] = test system: Syrian golden hamster; experiment: Toxicity in Syrian golden hamster ear model for sebum assessed as cytotoxicity-mediated sebaceous gland size administered topically BID 5 days a week for 2 weeks measured 18 to 24 hrs after the final dose; format: organism-based, Mesocricetus auratus; details: in vivo, topical_or_ocular
In short: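 After 2 weeks of twice-daily topical application to hamster ears, sebocytes were examined histopathologically for cytotoxic changes alongside the reduction in sebaceous gland size.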

[17] = Intrinsic clearance in human liver microsomes after 1 hr by LC/MS/MS method; format: ADME, Microsome
[18] = Clearance in human; format: ADME, organism-based; details: in vivo
[19] = Elimination half life in Syrian golden hamster sebaceous gland at 0.2% administered topically after 8 hrs; format: ADME, tissue-based, Mesocricetus auratus; details: topical or ocular, read-out: beta t1/2 (converted)
[20] = test system: Syrian golden hamster; experiment: Reduction in wax ester-associated sebaceous gland size decrease in Syrian golden hamster ear model for sebum administered topically BID 5 days a week for 2 weeks measured 18 to 24 hrs after the final dose; format: functional, organism-based; details: Mesocricetus auratus
In short: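 Hamsters were dosed on the ear twice daily for 2 weeks. Sebaceous gland size was quantified by fatty acid synthase immunohistochemical staining and correlated with wax ester reduction by correlation coefficient.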

[21] = test system: Sus scrofa; experiment: Toxicity in minipig assessed as dermal toleration at 25% administered topically BID for 7 days; format: organism-based; details: pig, in vivo, topical_or_ocular, 168 h
[22] = test system: Syrian golden hamster; experiment: Inhibition of wax ester in Syrian golden hamster ear model for sebum administered topically BID 5 days a week for 2 weeks measured 18 to 24 hrs after the final dose; format: functional, Mesocricetus auratus
In short: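 Golden Syrian hamster ear model with twice-daily topical dosing for 2 weeks in the vehicle chosen for phase 1 studies. Wax ester production was measured across a range of doses, and ED50 was expressed as % dose. Data are mean ± SEM, N = 5.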

[23] = test system: Mus musculus; experiment: Toxicity in BALB/c mouse assessed as skin sensitization at 25% administered for 4 days; format: organism-based; details: in vivo, 96 h
[24] = test system: Mus musculus; experiment: Toxicity in BALB/c mouse assessed as lymph node contact hypersensitivity at 25% administered for 4 days; format: organism-based; details: in vivo, 96 h
[25] = Binding affinity to thyroid hormone receptor
[26] = test system: Syrian golden hamster; experiment: Inhibition of cholesterol ester in Syrian golden hamster ear model for sebum at 1.5% administered topically BID 5 days a week for 2 weeks measured 18 to 24 hrs after the final dose; format: functional, Mesocricetus auratus
[27] = test system: Syrian golden hamster; experiment: Inhibition of wax ester in Syrian golden hamster ear model for sebum at 1.5% administered topically BID 5 days a week for 2 weeks measured 18 to 24 hrs after the final dose; format: functional, Mesocricetus auratus

Structure (SMILES)	log K [1]	inhibition (INH) [2] [%]	inhibition (INH) [3] [%]	IC50 [4] [nM]	logD [5]	IC50 [6] [nM]	IC50 [7] [nM]	other results
N#Cc1ccc(Sc2ccccc2F)cc1C(F)(F)F	4.48	64	50	6950	–	–	–	–
C[C@H](O)CC[C@H](C)Oc1ccc(C#N)c(C(F)(F)F)c1	2.06	–	–	–	3.73	–	–	–
CCCN1CC(C)(C)[C@@H](Oc2ccc(C#N)c(C(F)(F)F)c2)C1=O	2.74	–	–	–	3.33	–	–	–
N#Cc1ccc(Oc2ccc(F)cc2F)cc1C(F)(F)F	4.06	31	24	> 10000	–	60	488	–
CC1(C)CN(Cc2ccccc2)C(=O)[C@@H]1Oc1ccc(C#N)c(C(F)(F)F)c1	3.92	78	61	4400	4.88	38	100	concentration at 8 h [8]: 156 µM; LBF [9]: 80%; clearance [10]: 57 mL/min/kg; log K [11]: 3.85; Activity [12]: Non-toxic; IC50 [13]: > 10000 nM; IC50 [14]: > 10000 nM; Activity [15]: Non-toxic; Activity [16]: Non-toxic; CLint scaled [17]: 121 mL/min/kg; clearance [18]: 16 mL/min/kg; half-life [19]: 7 h; Activity [20]: Active; Activity [21]: Non-toxic; ED50 [22]: 0.02 mg/cm2; Activity [23]: Non-toxic; Activity [24]: Non-toxic; IC50 [25]: > 10000 nM
CC1(C)CN(Cc2ccccc2F)C(=O)[C@@H]1Oc1ccc(C#N)c(C(F)(F)F)c1	3.95	72	42	4820	–	44	174	–
N#Cc1ccc(O[C@@H]2CCCC[C@H]2C#N)cc1C(F)(F)F	3.03	–	–	–	3.4	–	–	–
CSc1ccc(CN2CC(C)(C)[C@@H](Oc3ccc(C#N)c(C(F)(F)F)c3)C2=O)cc1	4.6	–	–	> 10000	–	28	316	inhibition (INH) [26]: 75%; inhibition (INH) [27]: 89%
